The source made the active and inactive calls. The calls are words filed in the database; no cut-off is given here.
Columns and labels:
[1] = species: Cavia porcellus; assay: Chronotropic activity at L type calcium channel in guinea pig right atrium assessed as decrease in spontaneous beating; type: tissue-based; conditions: Cardiac atrium
In short: (§1)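 Guinea-pig atria: left atrium driven at 1 Hz for inotropy, spontaneously beating right atrium for chronotropy. Increasing cumulative doses, readout is percent decrease. EC50 (inotropic) and EC30 (chronotropic) by Litchfield–Wilcoxon probit analysis on log concentration–response curves, n = 6–7. Not calculated when the maximum effect was below 50%.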

[2] = species: Cavia porcellus; assay: Inotropic activity at L type calcium channel in guinea pig left atrium assessed as decrease in tension at 50 uM relative to control; type: tissue-based; parameters: scale not given: the % may be the effect or the level left; conditions: Cardiac atrium
[3] = Inotropic activity at L type calcium channel in guinea pig left atrium assessed as decrease in tension; type: tissue-based; conditions: Cavia porcellus, Cardiac atrium; in short: as §1
[4] = species: Cavia porcellus; assay: Chronotropic activity at L type calcium channel in guinea pig right atrium assessed as decrease in spontaneous beating at 10 uM relative to control; type: tissue-based; parameters: scale not given: the % may be the effect or the level left; conditions: Cardiac atrium
[5] = species: Cavia porcellus; assay: Activity at L type calcium channel in K+ depolarized guinea pig aortic strip assessed as inhibition of calcium induced contraction at 100 uM; type: tissue-based; parameters: scale not given: the % may be the effect or the level left; conditions: Aorta
In short: (§2)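 Guinea-pig aortic strips depolarized with 80 mM K+. Drugs added cumulatively. Readout is percent inhibition of calcium-induced contraction, n = 5–6. Control versus treated values tested at each concentration by Student's t-test, P < 0.05.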

[6] = Activity at L type calcium channel in K+ depolarized guinea pig longitudinal smooth muscle assessed as inhibition of calcium induced contraction; parameters: species or system Cavia porcellus
[7] = species: Cavia porcellus; assay: Activity at L type calcium channel in K+ depolarized guinea pig longitudinal smooth muscle assessed as inhibition of calcium induced contraction at 10 uM; parameters: scale not given: the % may be the effect or the level left
[8] = species: Cavia porcellus; assay: Activity at L type calcium channel in K+ depolarized guinea pig aortic strip assessed as inhibition of calcium induced contraction at 50 uM; type: tissue-based; parameters: scale not given: the % may be the effect or the level left; conditions: Aorta; in short: as §2
[9] = species: Cavia porcellus; assay: Activity at L type calcium channel in K+ depolarized guinea pig longitudinal smooth muscle assessed as inhibition of calcium induced contraction at 0.1 uM; parameters: scale not given: the % may be the effect or the level left
[10] = species: Cavia porcellus; assay: Activity at L type calcium channel in K+ depolarized guinea pig aortic strip assessed as inhibition of calcium induced contraction at 10 uM; type: tissue-based; parameters: scale not given: the % may be the effect or the level left; conditions: Aorta; in short: as §2
[11] = species: Cavia porcellus; assay: Chronotropic activity at L type calcium channel in guinea pig right atrium assessed as decrease in spontaneous beating at 5 uM relative to control; type: tissue-based; parameters: scale not given: the % may be the effect or the level left; conditions: Cardiac atrium
[12] = species: Cavia porcellus; assay: Inotropic activity at L type calcium channel in guinea pig left atrium assessed as decrease in tension at 100 uM relative to control; type: tissue-based; parameters: scale not given: the % may be the effect or the level left; conditions: Cardiac atrium
[13] = species: Cavia porcellus; assay: Chronotropic activity at L type calcium channel in guinea pig right atrium assessed as decrease in spontaneous beating at 100 uM relative to control; type: tissue-based; parameters: scale not given: the % may be the effect or the level left; conditions: Cardiac atrium
[14] = species: Cavia porcellus; assay: Activity at L type calcium channel in K+ depolarized guinea pig longitudinal smooth muscle assessed as inhibition of calcium induced contraction at 100 uM; parameters: scale not given: the % may be the effect or the level left
[15] = species: Cavia porcellus; assay: Inotropic activity at L type calcium channel in guinea pig left atrium assessed as decrease in tension at 10 uM relative to control; type: tissue-based; parameters: scale not given: the % may be the effect or the level left; conditions: Cardiac atrium
[16] = species: Cavia porcellus; assay: Inotropic activity at L type calcium channel in guinea pig left atrium assessed as decrease in tension at 5 uM relative to control; type: tissue-based; parameters: scale not given: the % may be the effect or the level left; conditions: Cardiac atrium
[17] = species: Cavia porcellus; assay: Inotropic activity at L type calcium channel in guinea pig left atrium assessed as decrease in tension at 1 uM relative to control; type: tissue-based; parameters: scale not given: the % may be the effect or the level left; conditions: Cardiac atrium
[18] = test system: HEK293; assay: Displacement of (+)-[5-methyl-3H][…] from L type calcium channel Cav1.2b in rabbit expressed in HEK293 cells; type: cell-based; conditions: Oryctolagus cuniculus
In short: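 Intact HEK-293 cells transfected with rabbit Cav1.2a (α1C-a) or Cav1.2b (α1C-b) plasmid, labelled with (+)-[5-methyl-3H]PN200-110. Nonspecific binding about 10–20% of total. IC50 is mean ± S.E.M. of three independent experiments.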

[19] = species: Cavia porcellus; assay: Activity at L type calcium channel in K+ depolarized guinea pig longitudinal smooth muscle assessed as inhibition of calcium induced contraction at 1 uM; parameters: scale not given: the % may be the effect or the level left
[20] = Displacement of (+)-[5-methyl-3H][…] from L type calcium channel in guinea pig heart ventricles; parameters: species or system Cavia porcellus
In short: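 Guinea-pig ventricular membranes incubated with 0.5 nM (+)-[5-methyl-3H]PN200-110 and test compounds at 0.1–50 µM in a competitive radioligand assay. Ki and IC50 reported as mean ± S.E.M. Student's t-test, significance P < 0.001.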

COC(=O)C1=C(C)NC(C)=C(C(=O)OC)C1c1c(-c2ccc(OC)cc2OC)nc2sccn12
EC30 [1]: 5.88 µM
Activity [2]: 71%
EC50 [3]: 1.24 µM
Activity [4]: 55%
Activity [5]: 42%

COC(=O)C1=C(C)NC(C)=C(C(=O)OC)C1c1c(-c2cc(OC)ccc2OC)nc2sccn12
IC50 [6]: 12.3 µM
Activity [7]: 51%
Activity [2]: 92%
EC50 [3]: 0.44 µM
Activity [4]: 31%
Activity [5]: 24%

COC(=O)C1=C(C)NC(C)=C(C(=O)OC)C1c1c(C)nc2sc(Cl)cn12
Activity [2]: 63%
EC50 [3]: 0.13 µM
Activity [8]: 24%
Activity [4]: 30%

COC(=O)C1=C(C)NC(C)=C(C(=O)OC)C1c1c(-c2cc(OC)ccc2OC)nc2sc(C)cn12
EC30 [1]: 1.36 µM
Activity [2]: 78%
EC50 [3]: 1.43 µM
Activity [4]: 58%
Activity [5]: 15%

COC(=O)C1=C(C)NC(C)=C(C(=O)OC)C1c1c(-c2cccc(OC)c2)nc2sccn12
IC50 [6]: 0.083 µM
EC30 [1]: 0.55 µM
Activity [9]: 51%
Activity [10]: 48%
Activity [11]: 94%
EC50 [3]: 1.9 µM
Activity [12]: 90%

COC(=O)C1=C(C)NC(C)=C(C(=O)OC)C1c1c(-c2c(OC)ccc(OC)c2[N+](=O)[O-])nc2sccn12
IC50 [6]: 11 µM
Activity [13]: 12%
Activity [14]: 86%
EC50 [3]: 0.36 µM
Activity [15]: 71%
Activity [5]: 17%

COC(=O)C1=C(C)NC(C)=C(C(=O)OC)C1c1c(Cl)nc2sc(C)c(C)n12
Activity [10]: 29%
Activity [16]: 73%
Activity [11]: 29%
EC50 [3]: 0.081 µM

COC(=O)C1=C(C)NC(C)=C(C(=O)OC)C1c1c(-c2ccccc2OC)nc2sccn12
EC30 [1]: 1.99 µM
Activity [13]: 95%
EC50 [3]: 1.97 µM
Activity [12]: 54%
Activity [5]: 28%

COC(=O)C1=C(C)NC(C)=C(C(=O)OC)C1c1c(-c2cccc(C(F)(F)F)c2)nc2sccn12
EC30 [1]: 1.9 µM
Activity [2]: 89%
EC50 [3]: 0.31 µM
Activity [8]: 27%
Activity [4]: 78%

COC(=O)C1=C(C)NC(C)=C(C(=O)OC)C1c1c(-c2cc(OC)c([N+](=O)[O-])cc2OC)nc2sc(Cl)cn12
EC30 [1]: 0.31 µM
Activity [10]: 19%
Activity [11]: 90%
EC50 [3]: 0.36 µM
Activity [15]: 58%

COC(=O)C1=C(C)NC(C)=C(C(=O)OC)C1c1c(-c2cc(OC)c([N+](=O)[O-])cc2OC)nc2sccn12
IC50 [6]: 2.56 µM
Activity [7]: 97%
EC30 [1]: 3.97 µM
Activity [16]: 54%
EC50 [3]: 0.054 µM
Activity [8]: 35%
Activity [4]: 67%

COC(=O)C1=C(C)NC(C)=C(C(=O)OC)C1c1c(-c2c(OC)ccc(OC)c2[N+](=O)[O-])nc2sc(Cl)cn12
Activity [17]: 42%
EC30 [1]: 11.2 µM
Activity [13]: 64%
Activity [5]: 32%

COC(=O)C1=C(C)NC(C)=C(C(=O)OC)C1c1c(-c2cc(OC)c([N+](=O)[O-])cc2OC)nc2sc(C)cn12
IC50 [6]: 0.24 µM
EC30 [1]: 2.11 µM
Activity [18]: inactive
Activity [16]: 75%
Activity [19]: 94%
Log Ki [20]: < -5
EC50 [3]: 0.026 µM
Activity [4]: 87%
Activity [5]: 32%

CCCc1cn2c(C3C(C(=O)OC)=C(C)NC(C)=C3C(=O)OC)c(-c3c(OC)ccc(OC)c3[N+](=O)[O-])nc2s1
IC50 [6]: 12.8 µM
Activity [2]: 55%
Activity [11]: 25%
Activity [14]: 89%
EC50 [3]: 0.039 µM
Activity [5]: 5%

COC(=O)C1=C(C)NC(C)=C(C(=O)OC)C1c1c(Cl)nc2scc(C)n12
Activity [17]: 79%
EC50 [3]: 0.103 µM
Activity [8]: 47%
Activity [4]: 39%
